# The list is not random: actives were taken first. Their share in the collection is about 2%.
# FN deposit inh – fibronectin deposition inhibition. AH1F fibroblasts, Alexa488-fibronectin deposition fluorescence, overnight. inhibition, % at 12.6 µM. hit rate 0.086% among 350,000;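 active means mean inhibition across replicates of 30% or more, regardless of how many single replicates reach that level; inconclusive means mean under 30% yet at least half of replicates reach 30%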;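 further: positive control wells lacked labelled fibronectin entirely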
#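 Assay system: AH1F fibroblasts assembling fluorescent fibronectin matrix; Amount: 10000 AH1F cells per well; Buffer or medium: DMEM, 2% serum; Probe or stimulus: Alexa488-fibronectin, 24 nM final in well; Doses: single compound dose, delivered by pin transfer; Incubation: 1 h adhesion, overnight exposure; Measured by: fluorescence 485/525 nm; Read-out: fibronectin deposition inhibition.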
# CaV13 ICDI inh – Disruptors of the CACNA1D IQ motif to Ca2+-dependent inactivation inhibitor domain association, primary screening, Förster resonance energy transfer in intact living …; inhibition, % at 12.3 µM; hit rate 0.098% among 340,000; HEK cells, CFP/YFP FRET ICDI-IQ, plate reader, 10 min; percent FRET-ratio fall versus neutral wells;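 active means mean replicate inhibition of at least 30% and at least 1% of replicates passing that level; inconclusive means only one of the two criteria is met; inactive means neither criterion is met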;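 further: 0% = median of the neutral control wells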
# DENV2 CPE – inhibitors of DENV2 cytopathic effect | DENV2-infected cells, cytopathic effect rescue, plate reader | CPE inhibition, % at 9.99 µM | hit rate 1.7% among 350,000; in the data active means CPE inhibition above about 20%, passing the limit was not always enough; inconclusive means no clear call, values can overlap the other calls; tested in BHK-21 cells;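 further: 0% = median of neutral control wells and 100% = median of positive control wells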
# XiGFP reactiv – activators of X-chromosome reactivation in mouse fibroblasts; XiGFP mouse fibroblasts, % GFP-positive cells imaging, 3 d; cells co-treated with 5-aza-dC sensitizer; scaled so ellipticine positive control = 100%; activation, % at 7.58 µM; hit rate 0.055% among 360,000;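 active means mean normalized replicate activation at least 10% and every replicate at or above 10%; inconclusive means only one of the two criteria met; inactive means mean below 10% and not all replicates reach 10%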;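 further: 0% = median of on-plate neutral control wells and 100% = ellipticine 6 µM median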
#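 Assay system: SV40-immortalized XiGFP fibroblast cells, line 68-5-11; buffer or medium: DMEM plus 5-aza-dC sensitizer; compound: one concentration, pinned; timing: compounds 3 days, fix/stain 15 min at room temperature; benchmarks: positive control ellipticine, 6 µM final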
# Casp6 inh – blocks human caspase-6 cleavage activity | hit rate 0.53% among 350,000 | purified caspase-6, Z-VEID-R110 cleavage fluorescence | inhibition, % at 12.5 µM | P55212;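 active means mean inhibition across replicates at least about 35%, with every replicate also reaching that limit, limit read from the data; inconclusive means only one of the two criteria met; inactive means neither criterion met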;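 further: 0% = median of neutral control wells and 100% = no fluorescence left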
# Target sequence (P55212 24-179 limits assumed): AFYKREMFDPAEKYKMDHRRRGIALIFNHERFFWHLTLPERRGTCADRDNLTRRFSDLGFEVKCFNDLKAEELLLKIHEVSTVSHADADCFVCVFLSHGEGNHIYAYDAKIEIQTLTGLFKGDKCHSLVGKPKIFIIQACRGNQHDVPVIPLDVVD
# Target sequence (P55212 194-293 limits assumed): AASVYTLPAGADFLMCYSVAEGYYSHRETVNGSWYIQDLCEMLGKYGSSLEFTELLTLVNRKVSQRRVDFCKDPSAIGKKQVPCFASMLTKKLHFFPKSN
# * marks the source's active call; other numbers are inactive results; ? = inconclusive; · = no result given; + = active, no number.
SMILES,FN deposit inh,CaV13 ICDI inh,DENV2 CPE,XiGFP reactiv,Casp6 inh
COc1ccc(-c2cc(=O)oc3cc(OC(C)C(=O)NC(Cc4c[nH]c5ccc(O)cc45)C(=O)O)ccc23)cc1 (stereo not drawn),·,·,?,·,8
COCC#Cc1cnc2c(c1)C(=O)N([C@@H](C)CO)C[C@H](C)[C@@H](CN(C)C(=O)c1ccc3c(c1)OCO3)O2,·,·,1,-1,-2
COCC#Cc1ccc([C@H]2[C@@H](CO)N3C(=O)CN(C(=O)Nc4ccc(F)cc4)C[C@@H]23)cc1,·,·,-6,0,0
CC(C)NC(=O)Nc1ccc2c(c1)C(=O)N(C)C[C@H](C)[C@@H](CN(C)S(C)(=O)=O)O2,-8,·,·,0,·
COc1ccc(NC(=O)c2c(F)cccc2F)cc1S(=O)(=O)Nc1ccc(Br)cc1,26,-5,49*,0,4
O=c1c(O)c(-c2ccc(O)c(O)c2)oc2cc(O)ccc12,·,·,4,·,65*
CCC1=C(OC(=O)N(CC)CC)N2C(=O)OC(=NCCOC)[C@]2(Cc2ccccc2)[C@H]2C1=CC[C@H]1C(=O)N(C)C(=O)[C@H]12,-7,-4,7,0,-2
CCCNC(=O)N(C)C[C@@H]1Oc2ncc(C3=CCCCC3)cc2C(=O)N([C@@H](C)CO)C[C@@H]1C,·,·,-1,1,4
O=S(=O)(c1cccs1)N1CCCCN2[C@H](CO)[C@H](c3ccc(C4=CCCCC4)cc3)[C@H]2C1,·,·,15,·,1
COc1cccc(NC(=O)COc2cccc3c2CCNC3=O)c1,-4,-15,28*,0,-2
O=C(CN1C(=O)C(=O)N(Cc2ccccc2)C1=O)Nc1cc(Cl)cc(Cl)c1,7,-3,·,0,4
O=C(C[C@@H]1C=C[C@@H](NC(=O)C2CCC2)[C@H](CO)O1)NC1CCCCC1,-6,·,-1,1,0
CO[C@@H]1CN(C)C(=O)c2ccc(NC(=O)c3cccc(F)c3)cc2OC[C@H](C)N(C(C)=O)C[C@H]1C,·,·,2,0,1
COc1cccc(NC(=O)CN(C)C(=O)CSc2nc3ccccc3s2)c1,3,-8,·,0,2
CNC[C@@H]1Oc2ccc(NS(=O)(=O)c3cn(C)cn3)cc2C(=O)N([C@@H](C)CO)C[C@H]1C,·,·,23*,1,-4
C[C@H](CO)N1C[C@H](C)[C@@H](CN(C)C(=O)Cc2ccccc2)OCc2cnnn2CCCC1=O,0,-7,12,0,0
CCC(=O)N(C)C[C@@H]1Oc2ncc(-c3ccc(C)cc3)cc2C(=O)N([C@@H](C)CO)C[C@H]1C,-6,·,22*,0,-1
O=C(O)C1=CCC=CC1C(=O)O (stereo not drawn),-1,-7,14,0,68*
CCCCNC(=O)c1onc(CSc2cccc(OCC)c2)c1C(=O)O,-2,-6,24*,1,0
CN1[C@H](C(=O)NCC(F)(F)F)[C@@H](CO)[C@@H]2Cn3c(ccc(-c4ccc(F)cc4)c3=O)[C@@H]21,·,·,2,1,-3
C[C@@H]1CN([C@H](C)CO)C(=O)c2cc(NC(=O)Nc3cccc4ccccc34)ccc2O[C@@H](C)CCCCO[C@H]1CN(C)S(=O)(=O)c1ccc(F)cc1,-10,·,-6,0,0
Cc1cc(C)c2sc(N(CCCN(C)C)C(=O)c3ccc(S(=O)(=O)N(C)Cc4ccccc4)cc3)nc2c1,·,-7,18,0,-7
CCN(c1ccccc1)S(=O)(=O)c1ccc(OC)c(NC(=O)CN(C)C)c1,-5,+,-3,0,6
C[C@H](CO)N1C[C@H](C)[C@H](CN(C)Cc2ccc(-c3ccccc3)cc2)Oc2c(NC(=O)Nc3ccc4c(c3)OCO4)cccc2C1=O,-4,·,21*,-1,-3
CC(O)[C@H]1CNC(=S)N1CCc1cccc(F)c1 (stereo partly drawn),-1,-12,-6,0,-2
SMILES,FN deposit inh,CaV13 ICDI inh,DENV2 CPE,XiGFP reactiv,Casp6 inh
O=C1c2ccccc2C(=O)c2c([N+](=O)[O-])ccc(O)c21,2,9,-1,0,38*
CCCCCSc1nnc(N)s1,-4,-20,32*,0,0
C[C@@H]1CN([C@H](C)CO)C(=O)c2cc(-c3cccc(C#N)c3)cnc2O[C@@H]1CN(C)C(=O)c1cnccn1,-1,·,3,0,·
COc1cc2c(cc1OC)CN(C(=O)c1cc(COc3ccccc3SC)on1)CC2,-18,-11,0,0,-3
C[C@@H]1CCCCO[C@H](CN(C)C(=O)Nc2ccc(C(F)(F)F)cc2)[C@H](C)CN([C@@H](C)CO)C(=O)c2cc(NS(=O)(=O)c3cccs3)ccc2O1,·,·,37*,0,-17
CCN(CC(=O)Nc1c(F)cccc1F)C(=O)/C=C/c1ccc2ccccc2n1,-4,-6,1,0,47*
COc1ccccc1CNC(=O)C[C@@H]1C[C@H]2c3cc(NC(=O)Nc4ccc(C(F)(F)F)cc4)ccc3O[C@H]2[C@@H](CO)O1,-28,·,36*,0,3
CCCN1CNC(=S)N(c2ccccc2C)C1,-8,-4,-5,0,56*
CCOC(=O)C[C@H]1c2ccccc2S(=O)(=O)N1c1ccccc1,4,-5,37*,0,1
C[C@@H]1ON(C)[C@H]2C[C@H]3c4[nH]c5cccc(Br)c5c4CCN3C(=O)[C@@H]12,11,-3,-14,2,-2
COc1ccc2c3c(n(C)c2c1)[C@@H](CO)N(S(C)(=O)=O)CC31CCN(C(=O)C2CC2)CC1,·,·,7,0,-1
O=C(c1ccc(F)cc1)N1CC(=O)N2[C@H](C1)[C@H](c1ccc(-c3ccccc3)cc1)[C@@H]2CO,·,·,-5,0,·
CCCNC(=O)N1C[C@H](O)COC[C@@H]2O[C@H](CC(=O)N3CCC(Cc4ccccc4)CC3)CC[C@H]21,-6,·,?,0,1
CCCCN1C(=N)N([C@@H](CCC)CN2CCC[C@H]2CN2C(N)=NC[C@@H]2Cc2ccccc2)C[C@H]1Cc1ccccc1,-8,-5,·,0,-4
CCN1CCN(C(=O)/C=C/c2ccc(OC)c(OC)c2)CC1,7,-5,20*,0,-2
O=C(O)c1ccccc1,·,·,110*,·,-2
O=C(Nc1cc(Sc2nc3ccccc3s2)cc([N+](=O)[O-])c1)c1ccccc1F,15*,-4,·,·,·
CCNC(=O)C[C@H]1CC[C@@H]2[C@H](COC[C@@H](O)CN2C(=O)c2ccccn2)O1,3,·,4,1,·
CC(=O)CC(=O)O[C@@H]1C=C[C@H](NC(=O)OC(C)(C)C)C1,-16,-10,29*,0,0
C[C@@H]1CN([C@@H](C)CO)C(=O)c2cc(-c3ccc(F)cc3)cnc2O[C@@H]1CN(C)CC1CCCC1,-6,·,-8,0,-1
